# Assay outcomes (PubChem)
# SUMO1 PPI mod – modulators of human SUMO1-mediated protein-protein interactions; AID 602429; SUMO1 binding to a labelled peptide, TR-FRET, 1 h; inhibition, % at 20 µM; actives 0.33% (n = 360,000); P63165; in the data active = inhibition above about 37%
# Target sequence (P63165 whole entry, looked up): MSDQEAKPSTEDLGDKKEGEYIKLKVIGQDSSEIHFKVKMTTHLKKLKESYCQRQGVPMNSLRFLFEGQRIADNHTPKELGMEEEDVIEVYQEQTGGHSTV
# Scp1 inh – Scp-1 (human) phosphatase inhibition | Recombinant Scp1, phosphopeptide, malachite green phosphate absorbance | inhibition, % at 20 µM | actives 0.88% (n = 340,000) | AID 493091;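 active = inhibition above about 50% at 20 µM, limit read from the data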
# Target sequence (Q9GZU7 76-261 limits assumed): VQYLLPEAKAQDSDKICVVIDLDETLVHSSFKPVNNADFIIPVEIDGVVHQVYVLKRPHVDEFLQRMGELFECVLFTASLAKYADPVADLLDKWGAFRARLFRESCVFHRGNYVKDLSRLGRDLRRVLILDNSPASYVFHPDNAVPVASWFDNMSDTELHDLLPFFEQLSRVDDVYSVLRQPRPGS
#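 Material – SCP-1 phosphatase catalytic domain, residues 76-261 · Buffer or medium – Acidic Tris acetate buffer with magnesium and detergent · Also added – Phospho 17-mer peptide substrate · Compound – single 20 µM dose, 1% DMSO · Times – 45 min room-temperature reaction, 5 min colour, 30 min stabiliser · Technique – Phosphate-binding colour reagent, absorbance read at 630 nm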
# GRK2 inh – blocks RNA aptamer binding to human GRK2; P25098; bead flow cytometry, FAM-aptamer displacement from GRK2; inhibition of aptamer binding, % at 10 µM; actives 0.59% (n = 330,000);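 active = inhibition of aptamer binding above 40%, roughly 3 SD of noise, on plates passing a quality check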;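 also: median bead fluorescence of bound FAM aptamer so fluorescent compounds give negative values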
# DNMT1 block – DNMT1 (human) enzyme inhibition; P26358; DNMT1 molecular beacon, Hinp1I cleavage, fluorescence; inhibition (reported as % activation of signal), % at 10 µM; actives 0.83% (n = 360,000); AID 588458; in the data active = inhibition above about 50%
# LMPTP block – blocks human LMPTP phosphatase; inhibition, % at 20 µM; P24666; recombinant LMPTP-A, OMFP fluorogenic substrate, fluorescence intensity; AID 651560; actives 0.22% (n = 360,000);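 active = compounds that cut the enzyme signal by at least half of the control window in the single-dose screen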
# Target sequence (P24666 whole entry, looked up): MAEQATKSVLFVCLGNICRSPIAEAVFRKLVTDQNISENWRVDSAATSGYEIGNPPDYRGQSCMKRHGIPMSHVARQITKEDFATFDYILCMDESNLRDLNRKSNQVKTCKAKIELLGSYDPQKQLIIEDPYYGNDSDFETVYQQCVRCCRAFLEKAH
#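 Test system: LMPTP-A phosphatase enzyme. Amount: LMPTP-A at 0.625 nM final in the reaction. Reagent: OMFP substrate, 400 µM final. Times: 50 min at room temperature. Signal: endpoint fluorescence intensity from OMFP dephosphorylation. Read-out basis: % inhibition. Benchmarks: no-enzyme and uninhibited controls.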
# STEP inh – blocks human striatal-enriched tyrosine phosphatase; P54829; recombinant STEP, OMFP fluorogenic substrate, fluorescence; inhibition, % at 20 µM; actives 0.25% (n = 360,000); AID 588621;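 active = inhibition at 20 µM, scaled per plate between control wells, above about 37%, limit read from the data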
#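 Material: STEP (striatal-enriched tyrosine phosphatase) enzyme, cell-free | Medium: 50 mM Bis-Tris pH 6.0 with 2.5 mM DTT and 0.005% Tween 20 | Read-out: Percent inhibition scaled to no-enzyme and uninhibited-enzyme controls, plate-pattern corrected | Signal: Fluorescence read at 480 nm ex / 540 nm em | Times: 20 min reaction, room temperature, in the dark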
# DNMT1 interf DR – counter-screen for DNMT1 inhibitors: spectral interference, dose response; shares compounds with DNMT1 block; molecular beacon fluorescence; IC50, µM; 200 tested, under 10 active; AID 602382; call rule not given here
# DNMT1 inh conf – DNMT1 inhibition confirmation, single concentration. shares compounds with DNMT1 block. DNMT1 molecular beacon HinP1I cleavage, fluorescence. inhibition, % at 10 µM. actives 8% (n = 2,300). AID 602385;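 active = average inhibition of at least 30% in the single-concentration confirmation test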
# Beacon interf – shows spectral interference in the DNMT1 beacon assay; AID 602387; DNMT1 molecular beacon spectral interference counterscreen, fluorescence 485/520; shares compounds with DNMT1 block; activation (fluorescence interference), % at 10 µM; actives 1% (n = 2,300);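 active = activation of at least 30% at 10 µM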;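 also: DNMT1 catalytic domain with a HinP1I cleavage step and a FAM/dabcyl DNA beacon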
# Hits are given with their value; - = inactive; . = no result given. This is a sample that favours compounds with a hit; in the whole collection about 2.2% have one here.
SMILES,SUMO1 PPI mod,Scp1 inh,GRK2 inh,DNMT1 block,LMPTP block,STEP inh,DNMT1 inh conf,Beacon interf,others
O=C(Nc1ccc(F)cc1)C(c1ccnc2ccccc12)N1CCN(c2cccc(C(F)(F)F)n2)CC1 (stereo not drawn),-,.,.,.,-,.,.,.,
COc1ccc(NC(=O)CSc2nc3c(cc2C#N)CN(C)CC3)cc1,-,-,-,71,-,-,-,-,
COc1cccc(N2CCN(CC(=O)NC(=O)NCc3ccco3)CC2)c1,-,-,-,50,-,-,-,-,
Nc1nc(N2CCN(C(=O)c3ccco3)CC2)nc2ccccc12,-,-,-,-,-,-,.,.,
COc1ccc(CCNc2ccc(C(CC(N)=O)NC(=O)Cc3ccc(Br)cc3)cc2[N+](=O)[O-])cc1 (stereo not drawn),-,-,-,55,-,-,-,-,
CC1Cc2ccccc2N1CC(=O)N(C)c1c(N)n(Cc2ccccc2)c(=O)[nH]c1=O (stereo not drawn),-,-,-,-,-,-,.,.,
COc1ccc(O)c(-c2cc(-c3ccccc3[N+](=O)[O-])[nH]n2)c1,-,-,-,86,-,-,-,-,
Cn1cnc2c1c(=O)n(Cc1ccccc1)c(=O)n2C,-,-,-,-,-,-,.,.,
COc1cccc(-c2cc(C(F)(F)F)nc(-n3cncn3)n2)c1,-,-,-,-,-,-,.,.,
Cn1cnc(S(=O)(=O)N2CCCCC2c2cc(C(=O)Nc3cccc4c3CCCC4)no2)c1 (stereo not drawn),-,.,.,-,-,-,.,.,
O=C1CCCC(O)=C1N=Nc1ccc(C(=O)O)cc1,-,76,-,83,-,-,-,-,
Nc1c(C(=O)N/N=C/c2ccc(OCc3ccccc3)cc2)cnn1-c1ccccc1,-,-,-,51,50,-,-,-,
O=C(O)c1ccccc1C1=Nc2ccc(O)cc2Oc2cc(O)ccc21,-,-,-,54.9,-,-,39.1,44.7,
Cc1ccc(Cl)cc1NC(=O)C1CCCCC1C(=O)O (stereo not drawn),-,-,-,50.1,-,-,-,-,
CCc1ccc(NC(=O)c2noc3c2CCCCC3)cc1,-,-,-,-,-,-,.,.,
CC(C)(C)S(=O)N1Cc2cc(C(=O)N[C@@H]3CCN(Cc4ccccc4)C3)nc(-c3cccc(-c4cc5ccccc5o4)c3)c2[C@@H]1CCO (stereo partly drawn),-,.,.,-,-,-,.,.,
O=C(Nc1nccs1)c1cc(Cl)nc2ccccc12,-,-,-,-,-,-,.,.,
c1cnc2nc3c4ccccc4c4ccccc4c3nc2c1,-,-,.,52,-,-,-,-,
N#Cc1ccccc1S(=O)(=O)NC(=O)[C@H]1O[C@@H](n2cnc3c(N)ncnc32)[C@H](O)[C@@H]1O,-,.,.,84,-,-,-,-,
COc1ccc(NC(=O)CN(C)C(=O)c2cccc(-n3cccc3)c2)cc1,-,.,-,83.1,-,-,-,-,
COc1ccc(/C=C2/C(=O)N(c3nc4ccccc4s3)N=C2CSc2ccc(Cl)cc2)cc1,-,-,-,65,-,-,54,-,DNMT1 interf DR=-
COc1ccc(C2=NN(c3nc(-c4ccccc4)c(CC(=O)O)s3)C(c3ccco3)C2)cc1 (stereo not drawn),-,-,-,56.4,-,-,-,-,
O=C(O)CCc1ccc(-c2ccc(Br)cc2)n1Cc1ccco1,-,-,-,73,-,-,-,-,
Cc1nc(SCCC(C)C)c([N+](=O)[O-])[nH]1,-,-,-,94,-,-,-,-,
CC1(C(=O)NCc2ccco2)Cc2c(-c3cccc(C(N)=O)c3)ccnc2O1 (stereo not drawn),-,.,.,-,-,-,.,.,
SMILES,SUMO1 PPI mod,Scp1 inh,GRK2 inh,DNMT1 block,LMPTP block,STEP inh,DNMT1 inh conf,Beacon interf,others
COc1ccc(NC(=O)c2cc3c(=O)n(C)c4ccccc4c3s2)cc1OC,-,-,-,75,-,-,-,-,
O=C(O)C(c1ccccc1)N1C(=O)/C(=C\c2ccc(-c3ccccc3Cl)o2)SC1=S (stereo not drawn),91.9,-,-,98.3,76.9,44.8,69.4,-,DNMT1 interf DR=34.4
CCCCn1nnnc1C(c1ccccc1OC(F)(F)F)N1CCN(C/C=C/c2ccccc2)CC1 (stereo not drawn),-,.,.,-,-,-,.,.,
O=C1NN(c2ccccc2)C(=O)/C1=C/c1ccc(Sc2ccc(Cl)cc2)o1,-,-,-,88.3,-,-,-,-,
Cc1cc(C)c2oc(C(=O)NCCc3ccc(S(N)(=O)=O)cc3)cc(=O)c2c1,-,-,-,-,-,-,.,.,
CCOc1ccc(NC(=S)NC(=O)/C=C/c2ccc(C)cc2)c([N+](=O)[O-])c1,-,-,-,53,-,-,-,-,
COc1ccccc1N1CC(C(=O)OC(C)C(=O)Nc2ccc(F)cc2)CC1=O (stereo not drawn),-,.,.,-,-,-,.,.,
O=C(Nc1ccc2oc(-c3ccccc3)nc2c1)c1cccnc1,-,-,-,-,-,-,.,.,
O=C(/C=C/c1ccc(Cl)cc1)NC(=S)Nc1ccc(NC(=O)c2ccco2)cc1,-,-,-,58,-,-,-,-,
CCN1C(=O)[C@H]2[C@@H](c3ccc(-c4cccc(Cl)c4)c(OC)c3)N[C@@](Cc3ccccc3)(C(=O)OC)[C@H]2C1=O,-,-,-,111.7,-,-,-,-,
C=CCc1cccc(C=Nc2c[nH]c(=O)[nH]c2=O)c1O,-,-,-,71.6,-,-,-,-,
Nn1c(SCC(=O)NCCN2C(=O)CSC2=O)nnc1-c1ccc(OC(F)F)cc1,-,-,-,-,-,-,.,.,
COc1cc(/C=C2\SC(=O)N(c3ccc(Cl)cc3)C2=O)cc([N+](=O)[O-])c1O,106,55,.,86,84,97,-,-,
COc1ccc(C(=O)NC(=S)Nc2nnn(C)n2)cc1,-,-,-,86,-,-,-,-,
O=c1[nH]nnc2c1sc1nc(N3CCOCC3)c3c(c12)CCCC3,-,-,-,94.6,-,-,-,-,
Cc1cccc(C)c1NC(=O)C1(C)CSCC(=O)N1C1CCN(Cc2ccccc2)CC1 (stereo not drawn),-,.,.,.,-,.,.,.,
COc1cc(S(=O)(=O)NCCOC23CC4CC(CC(C4)C2)C3)c(OC)cc1Cl,-,-,-,107,-,-,-,-,
Cc1cc(C(=O)O)c(C)n1-c1ccccc1,-,-,-,-,-,-,.,.,
C=C(C)Cn1c2ccc(NC(=O)NCc3ccc(F)cc3)cc2c(=O)n1C,-,.,.,-,-,-,.,.,
Cc1cc(C(F)(F)F)c(C#N)c(SCC(=O)Nc2nc3ccccc3s2)n1,-,-,-,83,-,-,-,-,
Cc1ccc([C@H]2C[C@@H](O)[C@H](n3cc(C4CC4)nn3)CN2C(=O)c2cccs2)cc1,-,.,.,-,-,-,.,.,
